In article PMC3210410 (Bioorganic & medicinal chemistry letters, 2011):
Where two headings read alike, the source gives them in different places. Blank lines part the entries; values can stand above or below the compound they belong to.

What was measured:
Format in all cases: biochemical
MMP-13 [1] = target: T1, MMP-13 (Homo sapiens, UniProt P45452); assay: FRET triple-helical peptide; settings: for MMP-13 % Inhibition: 40 μM compound, fTHP-15 substrate, triplicate
How it was run: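 Triple-helical fTHP-15 FRET substrate, whose conformation engages protease secondary binding sites (exosites), cleaved by MMP-13 with each test compound at 40 μM. Activity is reported as percent inhibition from triplicate assays.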

ADAM17/TACE = ADAM17/TACE (Homo sapiens, UniProt P78536); assay: TACE inhibition; settings: data not shown
MMP-13 [2] = target: T1, MMP-13; assay: Dual inhibition kinetic assays; settings: compound 4 with either compound 1 or 3
MMP-13 [3] = target: T1, MMP-13; assay: Single inhibitor kinetic assays with MMP-13 and fTHP-15; settings: for mode of inhibition of MMP-13-mediated hydrolysis of the fTHP: Lineweaver-Burk plot, lines crossing on X axis
MMP-13 [4] = target: T1, MMP-13; assay: RP-HPLC-based secondary screen for artifactual inhibition; settings: data not shown
How it was run: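 Checks for fluorescence artifacts in the FRET assay. […] fTHP-15 substrate is analysed by RP-HPLC before and after adding test compound, so fluorescence interference can be separated from true inhibition of MMP-13.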

Chain of ADAM17/TACE (P78536 215-824): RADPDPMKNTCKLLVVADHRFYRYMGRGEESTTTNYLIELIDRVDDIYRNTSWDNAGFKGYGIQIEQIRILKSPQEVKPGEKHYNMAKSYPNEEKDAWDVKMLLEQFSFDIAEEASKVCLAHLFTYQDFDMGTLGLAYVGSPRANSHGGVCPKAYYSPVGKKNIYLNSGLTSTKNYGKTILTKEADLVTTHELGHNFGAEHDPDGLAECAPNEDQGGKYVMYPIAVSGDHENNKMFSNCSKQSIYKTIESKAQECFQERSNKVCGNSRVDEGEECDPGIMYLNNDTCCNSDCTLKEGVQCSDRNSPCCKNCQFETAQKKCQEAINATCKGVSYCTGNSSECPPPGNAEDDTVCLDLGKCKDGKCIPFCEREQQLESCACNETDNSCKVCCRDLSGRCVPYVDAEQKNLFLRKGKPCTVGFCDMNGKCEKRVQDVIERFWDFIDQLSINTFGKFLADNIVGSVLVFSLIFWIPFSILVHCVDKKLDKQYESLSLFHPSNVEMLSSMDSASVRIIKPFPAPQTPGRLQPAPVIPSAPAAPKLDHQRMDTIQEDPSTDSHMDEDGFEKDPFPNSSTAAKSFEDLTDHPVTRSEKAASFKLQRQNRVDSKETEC

SMILES: Oc1nc(SCc2ccc(Cl)cc2)nc2c1CCC2 [Compound 4]
inhibition at 40 µM (MMP-13 [1]; read-out: Inhibition (%) at [inhibitor] = 40 μM, MMP-13): 51%
inhibition of TACE (ADAM17/TACE): do not inhibit
binding relation in dual inhibition kinetics (MMP-13 [2]): non-mutually exclusive binding

SMILES: CCCc1cc(O)nc(SCc2ccc(Cl)cc2)n1 [Compound 9]
MMP-13 % Inhibition (MMP-13 [1]; SD <10% (Table 1)): inactive

SMILES: Oc1nc(SCc2ccc(Cl)cc2)nc2ccccc12 [Compound 16]
MMP-13 % Inhibition (MMP-13 [1]; SD <10% (Table 1)): inactive

SMILES: COC(=O)c1ccc(CSc2nc3c(c(=O)[nH]2)CCC3)cc1 [Compound 24, methyl 4-[(4-oxo-1,5,6,7-tetrahydrocyclopenta[d]pyrimidin-2-yl)sulfanylmethyl] benzoate]
inhibition at 40 µM (MMP-13 [1]; read-out: MMP-13 % Inhibition): 62.5%
mode of inhibition of MMP-13-mediated hydrolysis of the fTHP (MMP-13 [3]): non-competitive
inhibition in RP-HPLC secondary screen (MMP-13 [4]): inhibitors
inhibition of TACE (ADAM17/TACE): do not inhibit

SMILES: O=C(CSc1nc2c(c(=O)[nH]1)CCC2)c1ccccc1 [Compound 30]
MMP-13 % Inhibition (MMP-13 [1]; SD <10% (Table 2)): inactive

SMILES: O=c1[nH]c(SCc2coc(-c3cccc(Cl)c3)n2)nc2c1CCC2 [Compound 31]
MMP-13 % Inhibition (MMP-13 [1]; SD <10% (Table 2)): inactive

SMILES: Cc1oc(-c2cccc(Cl)c2)cc1CSc1nc2c(c(=O)[nH]1)CCC2 [Compound 32]
MMP-13 % Inhibition (MMP-13 [1]; SD <10% (Table 2)): Inactive

SMILES: Cc1cccc(CSc2nc(O)c3c(n2)CCCC3)c1 [Compound 34]
MMP-13 % Inhibition (MMP-13 [1]; SD <10% (Table 2)): inactive

Continued, values first:

MMP-13 % Inhibition (MMP-13 [1]; SD <10% (Table 1)): inactive
SMILES: Oc1[nH]c(SCc2ccc(Cl)cc2)nc2nncc1-2 [Compound 17]

MMP-13 % Inhibition (MMP-13 [1]; SD <10% (Table 1)): inactive
SMILES: O=c1[nH]c(SCc2ccc(Cl)cc2)nc(O)c1Cc1ccccc1 [Compound 18]

MMP-13 % Inhibition (MMP-13 [1]; SD <10% (Table 1)): inactive
SMILES: CC(=O)Nc1c(O)nc(SCc2ccc(Cl)cc2)nc1O [Compound 19]

inhibition at 40 µM (MMP-13 [1]; read-out: MMP-13 % Inhibition): 68.7%
mode of inhibition of MMP-13-mediated hydrolysis of the fTHP (MMP-13 [3]): non-competitive
fold more potent as MMP-13 inhibitor than lead compound 4 (MMP-13 [3]; relative to compound 4): approximately 5 fold
inhibition in RP-HPLC secondary screen (MMP-13 [4]): inhibitors
inhibition of TACE (ADAM17/TACE): do not inhibit
SMILES: Cc1ccc(CSc2nc(O)c3c(n2)CCC3)cc1 [Compound 20, 2-[(4-methylphenyl)methylsulfanyl]-1,5,6,7-tetrahydrocyclopenta[d]pyrimidin-4-one]
